Reference: ChEMBL document CHEMBL3877289, “New family of antimicrobial agents derived from 1,4-naphthoquinone” (Eur J Med Chem, 2016)
≈ marks a conversion by molar mass, not a printed value.

Columns and labels:
Pseudomonas aeruginosa = experiment: Antibacterial activity against Pseudomonas aeruginosa PCM 2562 after 20 hrs by microbroth dilution method; assay type: functional; details: PCM 2562, 20 h
How it was run: (§1)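 MIC by broth microdilution in Mueller–Hinton broth. Strains were pre-grown 24h at 37 °C with shaking at 180 rpm. Inoculum was 5x10^5 CFU/ml, exposed 20 h at 37 °C to compound (0.001 – 5 mg/ml, DMSO solvent). MIC was the lowest concentration inhibiting observable growth. Tetracycline served as reference. Triplicate.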

Enterococcus faecalis = experiment: Antibacterial activity against Enterococcus faecalis PCM 2673 after 20 hrs by microbroth dilution method; assay type: functional; details: PCM 2673, 20 h; how it was run: as §1
Escherichia coli = experiment: Antibacterial activity against Escherichia coli ATCC 8739 after 20 hrs by microbroth dilution method; assay type: functional; details: ATCC 8739, 20 h; how it was run: as §1
Salmonella bongori = experiment: Antibacterial activity against Salmonella bongori PCM 2552 after 20 hrs by microbroth dilution method; assay type: functional; details: PCM 2552, 20 h; how it was run: as §1
Staphylococcus aureus [1] = experiment: Antibacterial activity against Staphylococcus aureus ATCC 6538 after 20 hrs by microbroth dilution method; assay type: functional; details: ATCC 6538, 20 h; how it was run: as §1
Enterobacter cloacae = experiment: Antibacterial activity against Enterobacter cloacae PCM 2569 after 20 hrs by microbroth dilution method; assay type: functional; details: PCM 2569, 20 h; how it was run: as §1
Klebsiella pneumoniae = experiment: Antibacterial activity against Klebsiella pneumoniae PCM1 after 20 hrs by microbroth dilution method; assay type: functional; details: PCM1, 20 h; how it was run: as §1
Proteus vulgaris = experiment: Antibacterial activity against Proteus vulgaris PCM 2668 after 20 hrs by microbroth dilution method; assay type: functional; details: PCM 2668, 20 h; how it was run: as §1
[2] = Hemolytic activity in human erythrocytes at 1 to 250 ug/mL incubated for 1 hr; assay type: ADME, cell-based, Erythrocyte; details: read-out: Activity
How it was run: (§2)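 Human blood was collected into citrate dextrose anticoagulant. Erythrocytes were spun at 500×g for 10 min at 4 °C, then washed in PBS (10 mM phosphate, pH 7.5; 150 mM NaCl) until the supernatant was clear, and resuspended at 2%. 450 µl of suspension was mixed with compound in 50 µl DMSO (1 - 250 µg/ml), incubated 1h at 37 °C, spun at 5000×g for 10 min, and supernatant A415 was read. Controls: tetracycline and chloramphenicol negative, Triton X-100 (1%) positive.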

Staphylococcus aureus [3] = experiment: Antibacterial activity against Staphylococcus aureus CDC587 assessed as reduction in CFU/ml by <3 logs after 24 hrs; assay type: functional; details: CDC587, 24 h
[4] = Hemolytic activity in human blood cells at 5 ug/mL after 48 hrs by photometric method; assay type: ADME, cell-based, Erythrocyte; details: read-out: Activity
Staphylococcus aureus [5] = experiment: Antibacterial activity against Staphylococcus aureus MNPE assessed as reduction in CFU/ml by <3 logs after 24 hrs; assay type: functional
Staphylococcus aureus [6] = experiment: Antibacterial activity against Staphylococcus aureus MN8 assessed as reduction in CFU/ml by <3 logs after 24 hrs; assay type: functional; details: MN8, 24 h
Staphylococcus aureus [7] = experiment: Antibacterial activity against Staphylococcus aureus LAC assessed as reduction in CFU/ml by <3 logs after 24 hrs; assay type: functional
Staphylococcus aureus [8] = experiment: Antibacterial activity against Staphylococcus aureus MW2 assessed as reduction in CFU/ml by <3 logs after 24 hrs; assay type: functional; details: MW2, 24 h
[9] = Hemolytic activity in human erythrocytes at 60 ug/mL incubated for 1 hr; assay type: ADME, cell-based, Erythrocyte; details: read-out: Activity; how it was run: as §2

| Structure (SMILES) | MIC (Pseudomonas aeruginosa) [µg/mL] | MIC (Enterococcus faecalis) [µg/mL] | MIC (Escherichia coli) [µg/mL] | MIC (Salmonella bongori) [µg/mL] | MIC (Staphylococcus aureus [1]) [µg/mL] | MIC (Enterobacter cloacae) [µg/mL] | MIC (Klebsiella pneumoniae) [µg/mL] | MIC (Proteus vulgaris) [µg/mL] | hemolysis at 1 h [2] [%] | MIC (Staphylococcus aureus [3]) [µg/mL] | hemolysis at 48 h, 5 ug/mL [4] [%] | MIC (Staphylococcus aureus [5]) [µg/mL] | MIC (Staphylococcus aureus [6]) [µg/mL] | MIC (Staphylococcus aureus [7]) [µg/mL] | MIC (Staphylococcus aureus [8]) [µg/mL] | hemolysis at 1 h, 60 ug/mL [9] [%] |
| --- | --- | --- | --- | --- | --- | --- | --- | --- | --- | --- | --- | --- | --- | --- | --- | --- |
| O=C1C=C(N[C@@H](C(=O)O)c2ccccc2)C(=O)c2ccccc21 | 500 (≈ 1630 µM) | 500 (≈ 1630 µM) | 500 (≈ 1630 µM) | 500 (≈ 1630 µM) | 250 (≈ 814 µM) | 500 (≈ 1630 µM) | 500 (≈ 1630 µM) | – | – | – | – | – | – | – | – | – |
| CN(C)[C@@H]1C(O)=C(C(N)=O)C(=O)[C@@]2(O)C(O)=C3C(=O)c4c(O)cccc4[C@@](C)(O)[C@H]3C[C@@H]12 [TETRACYCLINE] | 15.6 (≈ 35.1 µM) | 31.2 (≈ 70.2 µM) | 0.5 (≈ 1.13 µM) | 3.9 (≈ 8.78 µM) | 7.8 (≈ 17.6 µM) | 7.8 (≈ 17.6 µM) | 15.6 (≈ 35.1 µM) | 7.8 (≈ 17.6 µM) | – | – | – | – | – | – | – | – |
| COc1cc(OC)c(C2=CC(=O)c3ccccc3C2=O)c(OC)c1 | 250 (≈ 771 µM) | – | 250 (≈ 771 µM) | 250 (≈ 771 µM) | 250 (≈ 771 µM) | 250 (≈ 771 µM) | 250 (≈ 771 µM) | – | – | – | – | – | – | – | – | – |
| O=C1C=C(c2ccccc2)C(=O)c2ccccc21 | 250 (≈ 1070 µM) | – | – | 250 (≈ 1070 µM) | – | – | – | – | – | – | – | – | – | – | – | – |
| Cc1ccc(C2=CC(=O)c3ccccc3C2=O)cc1C | 500 (≈ 1910 µM) | – | 500 (≈ 1910 µM) | 500 (≈ 1910 µM) | 500 (≈ 1910 µM) | 500 (≈ 1910 µM) | 500 (≈ 1910 µM) | 500 (≈ 1910 µM) | – | – | – | – | – | – | – | – |
| CN(C)c1ccc(C2=CC(=O)c3ccccc3C2=O)cc1 | 250 (≈ 901 µM) | – | 125 (≈ 451 µM) | 125 (≈ 451 µM) | 125 (≈ 451 µM) | 250 (≈ 901 µM) | 62.5 (≈ 225 µM) | 250 (≈ 901 µM) | – | – | – | – | – | – | – | – |
| COc1cc2ccc(C3=CC(=O)c4ccccc4C3=O)cc2cc1OC | 500 (≈ 1450 µM) | – | 500 (≈ 1450 µM) | 500 (≈ 1450 µM) | 500 (≈ 1450 µM) | 500 (≈ 1450 µM) | 500 (≈ 1450 µM) | – | – | – | – | – | – | – | – | – |
| O=C1C=C(c2ccc(N(Cc3ccccc3)Cc3ccccc3)cc2)C(=O)c2ccccc21 | 250 (≈ 582 µM) | 250 (≈ 582 µM) | 250 (≈ 582 µM) | 250 (≈ 582 µM) | 250 (≈ 582 µM) | 250 (≈ 582 µM) | 250 (≈ 582 µM) | – | – | – | – | – | – | – | – | – |
| O=C1C=CC(=O)c2ccccc21 [NAPHTHOQUINONE] | 125 (≈ 790 µM) | 125 (≈ 790 µM) | 125 (≈ 790 µM) | 125 (≈ 790 µM) | 31.2 (≈ 197 µM) | 250 (≈ 1580 µM) | 250 (≈ 1580 µM) | – | – | – | – | – | – | – | – | – |
| O=C1C=C(N[C@@H](Cc2c[nH]c3ccccc23)C(=O)O)C(=O)c2ccccc21 | 500 (≈ 1390 µM) | 500 (≈ 1390 µM) | 500 (≈ 1390 µM) | 500 (≈ 1390 µM) | 62.5 (≈ 173 µM) | 500 (≈ 1390 µM) | 500 (≈ 1390 µM) | 500 (≈ 1390 µM) | – | – | – | – | – | – | – | – |
| COc1cc(NC(C)=O)ccc1C1=CC(=O)c2ccccc2C1=O | 250 (≈ 778 µM) | – | 250 (≈ 778 µM) | 250 (≈ 778 µM) | 15.6 (≈ 48.5 µM) | 250 (≈ 778 µM) | 250 (≈ 778 µM) | – | ≤ 2 | – | – | – | – | – | – | – |
| O=C1C=C(Nc2ccccc2)C(=O)c2ccccc21 | 250 (≈ 1000 µM) | – | 250 (≈ 1000 µM) | 250 (≈ 1000 µM) | 62.5 (≈ 251 µM) | 250 (≈ 1000 µM) | 250 (≈ 1000 µM) | – | – | – | – | – | – | – | – | – |
| CC1=CC(=O)c2ccccc2C1=O [MENADIONE] | – | – | – | – | – | – | – | – | – | 3 (≈ 17.4 µM) | 3.5 | 3 (≈ 17.4 µM) | 3 (≈ 17.4 µM) | 3 (≈ 17.4 µM) | 3 (≈ 17.4 µM) | – |
| Cc1cc(C)c(C2=CC(=O)c3ccccc3C2=O)c(C)c1 | 500 (≈ 1810 µM) | – | 500 (≈ 1810 µM) | 500 (≈ 1810 µM) | 15.6 (≈ 56.5 µM) | 500 (≈ 1810 µM) | 500 (≈ 1810 µM) | 500 (≈ 1810 µM) | – | – | – | – | – | – | – | – |
| O=C1C=C(N2CCC[C@H]2C(=O)O)C(=O)c2ccccc21 | 250 (≈ 922 µM) | 250 (≈ 922 µM) | 250 (≈ 922 µM) | 250 (≈ 922 µM) | 31.2 (≈ 115 µM) | 250 (≈ 922 µM) | 250 (≈ 922 µM) | 500 (≈ 1840 µM) | – | – | – | – | – | – | – | – |
| O=C1C(c2ccccc2)=C(c2ccccc2)C(=O)c2ccccc21 | 500 (≈ 1610 µM) | – | 250 (≈ 806 µM) | 500 (≈ 1610 µM) | 62.5 (≈ 201 µM) | 500 (≈ 1610 µM) | 500 (≈ 1610 µM) | 500 (≈ 1610 µM) | – | – | – | – | – | – | – | – |
| COC(=O)[C@H](C)NC1=CC(=O)c2ccccc2C1=O | 500 (≈ 1930 µM) | 250 (≈ 964 µM) | 250 (≈ 964 µM) | 500 (≈ 1930 µM) | 62.5 (≈ 241 µM) | 500 (≈ 1930 µM) | 500 (≈ 1930 µM) | 500 (≈ 1930 µM) | – | – | – | – | – | – | – | – |
| CC(C)[C@H](NC1=CC(=O)c2ccccc2C1=O)C(=O)O | 500 (≈ 1830 µM) | 500 (≈ 1830 µM) | 500 (≈ 1830 µM) | 500 (≈ 1830 µM) | 500 (≈ 1830 µM) | 500 (≈ 1830 µM) | 500 (≈ 1830 µM) | 500 (≈ 1830 µM) | – | – | – | – | – | – | – | – |
| COc1ccc(C2=CC(=O)c3ccccc3C2=O)c(OC)c1 | 250 (≈ 849 µM) | – | 250 (≈ 849 µM) | 250 (≈ 849 µM) | 15.6 (≈ 53 µM) | 250 (≈ 849 µM) | 250 (≈ 849 µM) | – | ≤ 2 | – | – | – | – | – | – | – |
| Cc1cc(N(C)C)ccc1C1=CC(=O)c2ccccc2C1=O | 250 (≈ 858 µM) | – | 250 (≈ 858 µM) | 250 (≈ 858 µM) | 7.8 (≈ 26.8 µM) | 250 (≈ 858 µM) | 250 (≈ 858 µM) | – | ≤ 2 | – | – | – | – | – | – | 2 |
| COc1cc(N(C)C)ccc1C1=CC(=O)c2ccccc2C1=O | 250 (≈ 813 µM) | – | 250 (≈ 813 µM) | 250 (≈ 813 µM) | 7.8 (≈ 25.4 µM) | 250 (≈ 813 µM) | 250 (≈ 813 µM) | – | – | – | – | – | – | – | – | – |
